The values that follow come from ChEMBL document CHEMBL1145257, “Synthesis and antibacterial activity of hydrolytically stable (-)-epicatechin gallate analogues for the modulation of beta-lactam resistance in Staphylococcus aureus” (2005).

Molecules are shown by their SMILES. ≈ marks a conversion by molar mass, not a printed value.

Type in all cases: functional
For test [1], the system named is Staphylococcus aureus. Nature of the test: Minimum inhibitory concentration against methicillin resistant Staphylococcus aureus strain EMRSA 16. A digest of the protocol:
(§1)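 Intrinsic activity by broth microdilution. Inoculum about 10⁴ cfu per well in Mueller-Hinton broth with 2% w/v NaCl, doubling dilutions of compound. MIC read after 24 h at 35 °C. S. aureus ATCC29213 served as standard strain.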

Test [2] has as its system Staphylococcus aureus. The test is described as follows: Minimum inhibitory concentration against methicillin resistant Staphylococcus aureus strain EMRSA 15. The procedure, abridged:
as §1

In test [3] the test system is Staphylococcus aureus. The test is described as follows: Minimum inhibitory concentration against methicillin resistant Staphylococcus aureus strain EMRSA 15 in combination with oxacillin. The procedure, abridged: (§2)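 Oxacillin MIC measured with test compound held at a fixed 25 mg/L, using doubling dilutions of oxacillin. Broth microdilution with about 10⁴ cfu per well in Mueller-Hinton broth plus 2% w/v NaCl. MIC read after 24 h at 35 °C. S. aureus ATCC29213 served as standard. Two separate experiments reported.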

Test [4] deals with Staphylococcus aureus. Nature of the test: Minimum inhibitory concentration against methicillin resistant Staphylococcus aureus strain EMRSA 16 in combination with oxacillin. The procedure, abridged:
as §2

For test [5], the system named is Staphylococcus aureus. Nature of the test: Minimum inhibitory concentration against methicillin resistant Staphylococcus aureus strain BB 568 in combination with oxacillin; Experiment 1. A digest of the protocol:
as §2

Test [6] relates to Staphylococcus aureus. Nature of the test: Minimum inhibitory concentration against methicillin resistant Staphylococcus aureus strain BB 568 in combination with oxacillin; Experiment 2. A digest of the protocol:
as §2

Test [7] has as its system Staphylococcus aureus. Nature of the test: Minimum inhibitory concentration against methicillin resistant Staphylococcus aureus strain BB 568. The procedure, abridged:
as §1

The subject of test [8] is Staphylococcus aureus. The test is described as follows: Minimum inhibitory concentration against methicillin resistant Staphylococcus aureus strain BB 568 in combination with oxacillin. The procedure, abridged: as §2
Test [9] concerns Staphylococcus aureus. The test is described as follows: Minimum inhibitory concentration against methicillin resistant Staphylococcus aureus strain EMRSA 16 in combination with oxacillin; Experiment 2. A digest of the protocol:
as §2

The test system of test [10] is Staphylococcus aureus. Nature of the test: Minimum inhibitory concentration against methicillin resistant Staphylococcus aureus strain EMRSA 16 in combination with oxacillin; Experiment 1. A digest of the protocol:
as §2

The test system of test [11] is Staphylococcus aureus. The test is described as follows: Minimum inhibitory concentration against methicillin resistant Staphylococcus aureus strain EMRSA 15 in combination with oxacillin; Experiment 2. The procedure, abridged: as §2
The subject of test [12] is Staphylococcus aureus. The test is described as follows: Minimum inhibitory concentration against methicillin resistant Staphylococcus aureus strain EMRSA 15 in combination with oxacillin; Experiment 1. The procedure, abridged:
as §2

On to `O=C(N[C@@H]1Cc2c(O)cc(O)cc2O[C@@H]1c1ccc(O)c(O)c1)c1cc(O)c(O)c(O)c1`, for which the MIC – broadly, the least concentration at which growth counts as inhibited – was 128 µg/mL (≈ 290 µM) in the test with Staphylococcus aureus [1]; 256 µg/mL (≈ 580 µM) against Staphylococcus aureus [2]; no more than 0.5 µg/mL in the test with Staphylococcus aureus [3]; 1 µg/mL in the test with Staphylococcus aureus [4]; 4 µg/mL with Staphylococcus aureus [5]; 8 µg/mL in the test with Staphylococcus aureus [6]. The molecule also returned an MIC in the test on Staphylococcus aureus [7] of 256 µg/mL (≈ 580 µM).
Consider `O=C(N[C@H]1Cc2c(O)cc(O)cc2O[C@@H]1c1ccc(O)c(O)c1)c1cc(O)c(O)c(O)c1`, for which the MIC in the test with Staphylococcus aureus [1] was 128 µg/mL (≈ 290 µM); in the test with Staphylococcus aureus [8], 64 µg/mL; in the test with Staphylococcus aureus [2], 256 µg/mL (≈ 580 µM); with Staphylococcus aureus [9], 512 µg/mL; in the test on Staphylococcus aureus [10], 256 µg/mL; in the test with Staphylococcus aureus [11], 4 µg/mL. Also, the MIC in the test on Staphylococcus aureus [7] came to 256 µg/mL (≈ 580 µM); in the test on Staphylococcus aureus [12], 2 µg/mL.
On to `Cc1onc(-c2ccccc2)c1C(=O)N[C@@H]1C(=O)N2[C@@H]1SC(C)(C)[C@@H]2C(=O)O` [OXACILLIN], for which the results for the MIC against Staphylococcus aureus [1], with Staphylococcus aureus [2] and with Staphylococcus aureus [7] were 512 µg/mL (≈ 1280 µM), 32 µg/mL (≈ 79.7 µM) and 256 µg/mL (≈ 638 µM), respectively.
